Source: ChEMBL document CHEMBL4316620, “Dihydropyrrolones as bacterial quorum sensing inhibitors” (Bioorg Med Chem Lett, 2019)
Active and inactive are the calls of the source. The calls are words filed in the database; no cut-off is given here.

Columns and labels:
Pseudomonas aeruginosa [1] = assay: Toxicity in Pseudomonas aeruginosa MH602 PlasB::gfp assessed as inhibition of bacterial growth at 31.25 uM incubated for 15 hrs by spectrophotometry; format: organism-based; details: MH602, 15 h, read-out: GI
Pseudomonas aeruginosa [2] = assay: Toxicity in Pseudomonas aeruginosa MH602 PlasB::gfp assessed as inhibition of bacterial growth at 62.5 uM incubated for 15 hrs by spectrophotometry; format: organism-based; details: MH602, 15 h, read-out: GI
[3] = Inhibition of quorum sensing system in Pseudomonas aeruginosa MH602 PlasB::gfp at 125 uM incubated for 15 hrs by GFP reporter gene assay
Method in brief: (§1)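 Reporter strain P. aeruginosa PlasB::gfp (PAMH602) makes its own AHL; lasB promoter drives GFP-ASV. Cultures incubated with compound over 250–31.25 µM at 37 °C for 15 h, then GFP fluorescence read at 535 nm. QSI expressed as % relative to untreated PAMH602 negative control. Furanone positive control.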

[4] = Inhibition of quorum sensing system in Pseudomonas aeruginosa MH602 PlasB::gfp at 62.5 uM incubated for 15 hrs by GFP reporter gene assay; method in brief: as §1
Pseudomonas aeruginosa [5] = assay: Toxicity in Pseudomonas aeruginosa MH602 PlasB::gfp assessed as inhibition of bacterial growth at 125 uM incubated for 15 hrs by spectrophotometry; format: organism-based; details: MH602, 15 h, read-out: GI
Pseudomonas aeruginosa [6] = assay: Inhibition of biofilm formation in Pseudomonas aeruginosa PAO1 at 250 uM incubated for 6 hrs by crystal violet staining based method; format: functional; details: for inhibition at 250 µM: PAO1, 6 h
Method in brief: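 P. aeruginosa PA01 biofilm. Cultures grown with or without test compound for 6 h. Biofilm biomass quantified by crystal violet staining (OD550). % inhibition calculated relative to DMSO control.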

[7] = Inhibition of quorum sensing system in Pseudomonas aeruginosa MH602 PlasB::gfp at 31.25 uM incubated for 15 hrs by GFP reporter gene assay; method in brief: as §1
[8] = Inhibition of quorum sensing system in Pseudomonas aeruginosa MH602 PlasB::gfp at 250 uM incubated for 15 hrs by GFP reporter gene assay; method in brief: as §1
Pseudomonas aeruginosa [9] = assay: Toxicity in Pseudomonas aeruginosa MH602 PlasB::gfp assessed as inhibition of bacterial growth at 250 uM incubated for 15 hrs by spectrophotometry; format: organism-based; details: MH602, 15 h, read-out: GI

| SMILES | inhibition at 31.25 µM (Pseudomonas aeruginosa [1]) | inhibition at 62.5 µM (Pseudomonas aeruginosa [2]) | inhibition [3] | inhibition [4] | inhibition at 125 µM (Pseudomonas aeruginosa [5]) | inhibition at 250 µM (Pseudomonas aeruginosa [6]) | inhibition [7] | inhibition [8] | inhibition at 250 µM (Pseudomonas aeruginosa [9]) | inhibition (Pseudomonas aeruginosa [6]) |
| --- | --- | --- | --- | --- | --- | --- | --- | --- | --- | --- |
| C=C1NC(=O)C=C1c1ccc(F)cc1 | ≤ 15% | ≤ 15% | 76.3% | 60.2% | ≤ 15% | 46.1% | 33.3% | 82.4% | 15 to 30% |  |
| C=C1NC(=O)C=C1c1cccc(Cl)c1 | ≤ 15% | ≤ 15% | 69.4% | 54.7% | ≤ 15% | 47.3% | 26.3% | 73.3% | ≤ 15% |  |
| C=C1C(c2ccccc2F)=CC(=O)N1c1ccccc1 | ≤ 15% | ≤ 15% | 60.9% | 56.9% | ≤ 15% | 38.2% | 46.4% | 63.7% | ≤ 15% |  |
| O=C1C=C(c2ccsc2)CN1 | ≤ 15% | ≤ 15% | 49.3% | 26.6% | ≤ 15% |  | 24.7% | 72.1% | ≤ 15% | inactive |
| C=C1C(c2ccccc2F)=CC(=O)N1c1ccc(Br)cc1 | ≤ 15% | ≤ 15% | 54.9% | 48.4% | ≤ 15% | 49.2% | 39.7% | 60.7% | ≤ 15% |  |
| C=C1C(c2ccc(Br)cc2)=CC(=O)N1c1ccc(C)cc1 | ≤ 15% | ≤ 15% | 52.6% | 42.7% | ≤ 15% | 16.3% | 15.2% | 61.6% | 15 to 30% |  |
| C=C1NC(=O)C=C1c1cccc(F)c1 | ≤ 15% | ≤ 15% | 66.5% | 52.9% | ≤ 15% | 55.2% | 39.5% | 72.8% | ≤ 15% |  |
| C=C1C(c2ccc(Br)cc2)=CC(=O)N1c1ccc(C(F)(F)F)cc1 | ≤ 15% | ≤ 15% | 48.4% | 45.8% | ≤ 15% | 37.5% | 11.2% | 52.8% | ≤ 15% |  |
| C=C1C(c2ccc(Br)cc2)=CC(=O)N1c1csc2ccccc12 | ≤ 15% | ≤ 15% | 55.6% | 42.8% | ≤ 15% | 13.2% | 34.1% | 67.4% | 15 to 30% |  |
| C=C1NC(=O)C=C1c1ccccc1 | ≤ 15% | ≤ 15% | 59% | 31.6% | ≤ 15% | 47.6% | 19.6% | 71.5% | ≤ 15% |  |
| C=C1NC(=O)C=C1c1ccc([N+](=O)[O-])cc1 | ≤ 15% | ≤ 15% | 69.9% | 63.5% | ≤ 15% | 57.2% | 51.3% | 80.9% | 15 to 30% |  |
| C=C1NC(=O)C=C1c1ccccc1F | ≤ 15% | ≤ 15% | 69.7% | 58.3% | ≤ 15% | 51.3% | 37.8% | 72% | ≤ 15% |  |
| C=C1C(c2ccc(Br)cc2)=CC(=O)N1c1ccccc1 | ≤ 15% | ≤ 15% | 62% | 39.2% | ≤ 15% | 35.2% | 22% | 78.6% | 15 to 30% |  |
| C=C1NC(=O)C=C1c1ccc(CC)cc1 | ≤ 15% | ≤ 15% | 59.6% | 35.1% | ≤ 15% | 38.9% | 32.5% | 67.9% | ≤ 15% |  |
| C=C1C(c2ccccc2F)=CC(=O)N1c1cccc(C)c1 | ≤ 15% | ≤ 15% | 39.7% | 25.5% | ≤ 15% | 42% | 25.3% | 59.1% | ≤ 15% |  |
| C=C1C(c2ccccc2F)=CC(=O)N1c1ccc(Cl)cc1 | ≤ 15% | ≤ 15% | 57.9% | 51.6% | ≤ 15% | 46.5% | 36.2% | 59.4% | ≤ 15% |  |
| C=C1C(c2ccccc2F)=CC(=O)N1c1cccc(F)c1 | ≤ 15% | ≤ 15% | 55.2% | 41.8% | ≤ 15% | 58.9% | 24% | 61.1% | ≤ 15% |  |
| C=C1C(c2ccccc2F)=CC(=O)N1CCCC | ≤ 15% | ≤ 15% | 34.2% | 33.5% | ≤ 15% | 52.2% | 38.2% | 55.3% | ≤ 15% |  |
| C=C1C(c2ccc(Br)cc2)=CC(=O)N1c1ccc(Br)cc1 | ≤ 15% | ≤ 15% | 50.5% | 40.4% | ≤ 15% | 17% | 8.81% | 54.3% | ≤ 15% |  |
| C=C1C(c2ccc(Br)cc2)=CC(=O)N1c1cccc(Br)c1 | ≤ 15% | ≤ 15% | 60.3% | 37.7% | ≤ 15% | 47.1% | 12.6% | 73.2% | ≤ 15% |  |
| O=C1C=C(c2ccc(F)cc2)CN1 | ≤ 15% | ≤ 15% | 40.2% | 28.7% | ≤ 15% |  | 27.1% | 63% | ≤ 15% | inactive |
